10 compounds from ChEMBL document CHEMBL1143592, “N-terminal sugar conjugation and C-terminal Thr-for-Thr(ol) exchange in radioiodinated Tyr3-octreotide: effect on cellular ligand trafficking in vitro and tumor accumulation in vivo” (J Med Chem, 2005) can be followed below.

Common to all, as to type: cell-based
The target of assay [1] is Somatostatin receptor type 2 (Homo sapiens, UniProt P30874). The experiment in a line: Relative effective concentration against human somatostatin receptor type 2 expressed in CHO cells; (n=3). The procedure, abridged: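 Dual-tracer internalization in CHO cells stably expressing N-terminally tagged hsst2 (90000–120000 cells/well, plated the day before). Acid wash at pH 5 removed surface-bound activity; nonspecific uptake was taken with 5 µM TOC; triplicates. EC50 is expressed relative to [125I]TOC.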
Somatostatin receptor type 2, sequence (P30874 whole entry): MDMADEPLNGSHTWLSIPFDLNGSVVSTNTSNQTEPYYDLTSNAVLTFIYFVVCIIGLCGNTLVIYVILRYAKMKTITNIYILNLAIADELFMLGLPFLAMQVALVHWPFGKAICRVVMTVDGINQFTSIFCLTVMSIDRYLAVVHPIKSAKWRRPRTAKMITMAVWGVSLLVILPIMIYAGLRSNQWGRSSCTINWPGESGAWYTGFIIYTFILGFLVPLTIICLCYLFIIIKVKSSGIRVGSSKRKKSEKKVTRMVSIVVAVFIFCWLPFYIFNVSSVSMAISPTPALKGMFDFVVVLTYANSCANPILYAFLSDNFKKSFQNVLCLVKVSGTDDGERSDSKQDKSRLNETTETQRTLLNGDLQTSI

Assay [2] concerns the target T1, Somatostatin receptor type 1 (Homo sapiens, UniProt P30872). The experiment in a line: In vitro inhibition of [125I][Leu8,D-Trp22,Tyr25] somatostatin 28 binding to human somatostatin receptor type 1 expressed in CHO-K1 cells; (n=5).
In assay [3] the target is T2, Somatostatin receptor type 3 (Homo sapiens, UniProt P32745). The experiment in a line: In vitro inhibition of [125I][Leu8,D-Trp22,Tyr25] somatostatin 28 binding to human somatostatin receptor type 3 expressed in CCL39 cells; (n=5).
T2 sequence (P32745 whole entry): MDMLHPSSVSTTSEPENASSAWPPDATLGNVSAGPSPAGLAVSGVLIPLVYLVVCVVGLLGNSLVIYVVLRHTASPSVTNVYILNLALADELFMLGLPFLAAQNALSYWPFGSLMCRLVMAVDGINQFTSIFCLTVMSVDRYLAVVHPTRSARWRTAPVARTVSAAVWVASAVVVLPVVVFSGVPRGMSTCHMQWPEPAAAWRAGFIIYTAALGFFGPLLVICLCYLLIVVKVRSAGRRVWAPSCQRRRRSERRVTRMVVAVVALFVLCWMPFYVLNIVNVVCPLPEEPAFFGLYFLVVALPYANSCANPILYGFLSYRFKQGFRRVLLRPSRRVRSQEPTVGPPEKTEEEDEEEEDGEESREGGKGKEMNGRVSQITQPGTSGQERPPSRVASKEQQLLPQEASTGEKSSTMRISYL
Assay [4] deals with T3, Somatostatin receptor type 4 (Homo sapiens, UniProt P31391). Description: In vitro inhibition of [125I][Leu8,D-Trp22,Tyr25] somatostatin 28 binding to human somatostatin receptor type 4 expressed in CCL39 cells; (n=5).
T3 sequence (P31391 whole entry): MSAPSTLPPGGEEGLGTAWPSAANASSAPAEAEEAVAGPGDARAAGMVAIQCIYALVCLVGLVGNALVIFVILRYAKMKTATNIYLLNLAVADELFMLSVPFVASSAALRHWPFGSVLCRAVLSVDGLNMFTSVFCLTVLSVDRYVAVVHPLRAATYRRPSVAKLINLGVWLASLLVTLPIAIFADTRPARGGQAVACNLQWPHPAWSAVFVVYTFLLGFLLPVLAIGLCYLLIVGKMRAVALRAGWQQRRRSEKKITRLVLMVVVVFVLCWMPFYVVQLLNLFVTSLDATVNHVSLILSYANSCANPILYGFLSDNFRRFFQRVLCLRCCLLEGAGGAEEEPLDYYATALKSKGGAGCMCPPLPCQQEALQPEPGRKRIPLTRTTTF
The target in assay [5] is T2, Somatostatin receptor type 3. The experiment in a line: In vitro inhibition of [125I][Leu8,D-Trp22,Tyr25] somatostatin 28 binding to human somatostatin receptor type 3 expressed in CCL39 cells; (n=2). Summed up:
(§1)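 Receptor autoradiography on sections of cell membrane pellets from CHO-K1 (sst1, sst5) or CCL39 (sst2–4) cells stably expressing the human subtype. Full displacement of [125I][Leu8,D-Trp22,Tyr25]somatostatin 28 by unlabeled peptide, 0.1–1000 nM, with somatostatin 28 run in parallel as control. IC50 derived by computer-assisted image analysis, quantified against cross-calibrated [125I] tissue standards.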

Assay [6] concerns the target T3, Somatostatin receptor type 4. The experiment in a line: In vitro inhibition of [125I][Leu8,D-Trp22,Tyr25] somatostatin 28 binding to human somatostatin receptor type 4 expressed in CCL39 cells; (n=2). The procedure, abridged: as §1
The target of assay [7] is T1, Somatostatin receptor type 1. The experiment in a line: In vitro inhibitory concentration against somatostatin receptor type 1 expressed in CHO-K1 cells using [125I][Leu8,D-Trp22,Tyr25] somatostatin 28 as radioligand; (n=2). The procedure, abridged:
as §1

For assay [8] the target is unchanged. Description: In vitro inhibition of [125I][Leu8,D-Trp22,Tyr25] somatostatin 28 binding to human somatostatin receptor type 1 expressed in CHO-K1 cells; (n=7). The procedure, abridged: as §1
Assay [9] deals with T2, Somatostatin receptor type 3. The experiment in a line: In vitro inhibition of [125I][Leu8,D-Trp22,Tyr25] somatostatin 28 binding to human somatostatin receptor type 3 expressed in CCL39 cells; (n=4). The procedure, abridged:
as §1

In assay [10] the target is T3, Somatostatin receptor type 4. Description: In vitro inhibition of [125I][Leu8,D-Trp22,Tyr25] somatostatin 28 binding to human somatostatin receptor type 4 expressed in CCL39 cells; (n=6).
The target in assay [11] is Somatostatin receptor type 5 (Homo sapiens, UniProt P35346). Description: In vitro inhibition of [125I][Leu8,D-Trp22,Tyr25] somatostatin 28 binding to human somatostatin receptor type 5 expressed in CHO-K1 cells; (n=6).
Somatostatin receptor type 5, sequence (P35346 whole entry): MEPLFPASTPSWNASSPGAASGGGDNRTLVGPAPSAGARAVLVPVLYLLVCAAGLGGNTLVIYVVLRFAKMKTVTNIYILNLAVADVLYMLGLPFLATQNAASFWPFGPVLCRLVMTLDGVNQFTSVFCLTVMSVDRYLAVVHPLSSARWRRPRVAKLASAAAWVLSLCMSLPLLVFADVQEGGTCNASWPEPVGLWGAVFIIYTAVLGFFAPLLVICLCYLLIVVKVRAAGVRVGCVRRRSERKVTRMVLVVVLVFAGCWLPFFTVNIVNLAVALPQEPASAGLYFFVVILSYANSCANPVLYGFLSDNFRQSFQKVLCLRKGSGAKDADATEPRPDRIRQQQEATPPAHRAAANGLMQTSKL

T1 sequence (P30872 whole entry): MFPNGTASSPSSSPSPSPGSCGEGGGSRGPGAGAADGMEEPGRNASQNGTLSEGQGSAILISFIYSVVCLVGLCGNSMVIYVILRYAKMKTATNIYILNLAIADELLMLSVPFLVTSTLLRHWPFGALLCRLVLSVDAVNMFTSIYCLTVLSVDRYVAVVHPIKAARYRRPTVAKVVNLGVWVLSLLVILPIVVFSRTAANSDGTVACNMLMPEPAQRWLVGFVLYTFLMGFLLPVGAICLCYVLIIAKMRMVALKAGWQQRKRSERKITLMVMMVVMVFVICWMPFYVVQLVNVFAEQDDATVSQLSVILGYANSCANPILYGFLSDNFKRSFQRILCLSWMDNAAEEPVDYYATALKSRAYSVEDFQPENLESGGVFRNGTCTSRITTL

Regarding `C[C@@H](O)[C@H](NC(=O)[C@@H]1CSSC[C@H](NC(=O)[C@@H](Cc2ccccc2)NC[C@]2(O)OC[C@H](O)[C@@H](O[C@@H]3O[C@@H](CO)[C@@H](O)[C@H](O)[C@@H]3O)[C@@H]2O)C(=O)N[C@@H](Cc2ccc(O)c([123I])c2)C(=O)N[C@H](Cc2c[nH]c3ccccc23)C(=O)N[C@@H](CCCCN)C(=O)N[C@@H]([C@@H](C)O)C(=O)N1)C(=O)O`, the EC50 (in general, the concentration needed to bring the measured effect to its halfway point) in [1] (cho) is 2.13 nM.

As for `C[C@@H](O)[C@H](CO)NC(=O)[C@@H]1CSSC[C@H](NC(=O)[C@@H](Cc2ccccc2)NC[C@]2(O)OC[C@H](O)[C@@H](O[C@@H]3O[C@@H](CO)[C@@H](O[C@@H]4O[C@@H](CO)[C@@H](O)[C@H](O)[C@@H]4O)[C@H](O)[C@@H]3O)[C@@H]2O)C(=O)N[C@@H](Cc2ccc(O)c([123I])c2)C(=O)N[C@H](Cc2c[nH]c3ccccc23)C(=O)N[C@@H](CCCCN)C(=O)N[C@@H]([C@@H](C)O)C(=O)N1`, the 50% effective concentration (EC50) in assay [1] (cho) came to 1.01 nM.

For the compound `C[C@H](O)[C@@H](CO)NC(=O)[C@@H]1CSSC[C@H](NC(=O)[C@H](N)Cc2ccccc2)C(=O)N[C@@H](Cc2ccc(O)c(I)c2)C(=O)N[C@H](Cc2c[nH]c3ccccc23)C(=O)N[C@@H](CCCCN)C(=O)N[C@@H]([C@@H](C)O)C(=O)N1`, the values for the IC50 in assay [2], in assay [3] and in [4] were above 1000 nM, 186 nM and 729 nM, respectively.

For `C[C@@H](O)[C@H](CO)NC(=O)[C@@H]1CSSC[C@H](NC(=O)[C@@H](Cc2ccccc2)NC[C@]2(O)OC[C@H](O)[C@@H](O)[C@@H]2O)C(=O)N[C@@H](Cc2ccc(O)c([123I])c2)C(=O)N[C@H](Cc2c[nH]c3ccccc23)C(=O)N[C@@H](CCCCN)C(=O)N[C@@H]([C@@H](C)O)C(=O)N1`, the EC50 in assay [1] (cho) turned out to be 1.43 nM.

In the case of `C[C@H](O)[C@@H](CO)NC(=O)[C@@H]1CSSC[C@H](NC(=O)[C@H](N)Cc2ccccc2)C(=O)N[C@@H](Cc2ccc(O)cc2)C(=O)N[C@H](Cc2c[nH]c3ccccc23)C(=O)N[C@@H](CCCCN)C(=O)N[C@@H]([C@@H](C)O)C(=O)N1`, the IC50 (usually the concentration at which inhibition is half-maximal) is 330 nM in assay [5], 346 nM in assay [6] and above 1000 nM in assay [7].

`C[C@@H](O)[C@H](NC(=O)[C@@H]1CSSC[C@H](NC(=O)[C@H](N)Cc2ccccc2)C(=O)N[C@@H](Cc2ccc(O)c([123I])c2)C(=O)N[C@H](Cc2c[nH]c3ccccc23)C(=O)N[C@@H](CCCCN)C(=O)N[C@@H]([C@@H](C)O)C(=O)N1)C(=O)O` registered an EC50 in [1] of 1.7 nM.

In the case of `C[C@@H](O)[C@@H]1NC(=O)[C@H](CCCCN)NC(=O)[C@@H](Cc2c[nH]c3ccccc23)NC(=O)[C@H](Cc2ccc(O)cc2)NC(=O)[C@@H](NC(=O)[C@@H](Cc2ccccc2)NC(=O)CN2CCN(CC(=O)O)CCN(CC(=O)O)CCN(CC(=O)O)CC2)CSSC[C@@H](C(=O)N[C@H](CO)[C@@H](C)O)NC1=O` [EDOTREOTIDE], the IC50 in assay [8] is above 10000 nM; in assay [9] it was 880 nM; in assay [10], above 1000 nM; in assay [11], 393 nM.

As to `C[C@@H](O)[C@H](CO)NC(=O)[C@@H]1CSSC[C@H](NC(=O)[C@H](N)Cc2ccccc2)C(=O)N[C@@H](Cc2ccc(O)c([125I])c2)C(=O)N[C@H](Cc2c[nH]c3ccccc23)C(=O)N[C@@H](CCCCN)C(=O)N[C@@H]([C@@H](C)O)C(=O)N1`, the concentration giving a half-maximal response (EC50) in assay [1] (cho) was 1 nM.

In the case of `C[C@@H](O)[C@H](CO)NC(=O)[C@@H]1CSSC[C@H](NC(=O)[C@@H](Cc2ccccc2)NC[C@]2(O)OC[C@H](O)[C@@H](O[C@@H]3O[C@@H](CO)[C@@H](O)[C@H](O)[C@@H]3O)[C@@H]2O)C(=O)N[C@@H](Cc2ccc(O)c([123I])c2)C(=O)N[C@H](Cc2c[nH]c3ccccc23)C(=O)N[C@@H](CCCCN)C(=O)N[C@@H]([C@@H](C)O)C(=O)N1`, the half-maximal effective concentration (EC50) in assay [1] (cho) amounted to 1.12 nM.

Turning to `C[C@@H](O)[C@H](NC(=O)[C@@H]1CSSC[C@H](NC(=O)[C@@H](Cc2ccccc2)NC[C@]2(O)OC[C@H](O)[C@@H](O[C@@H]3O[C@@H](CO)[C@@H](O[C@@H]4O[C@@H](CO)[C@@H](O)[C@H](O)[C@@H]4O)[C@H](O)[C@@H]3O)[C@@H]2O)C(=O)N[C@@H](Cc2ccc(O)c([123I])c2)C(=O)N[C@H](Cc2c[nH]c3ccccc23)C(=O)N[C@@H](CCCCN)C(=O)N[C@@H]([C@@H](C)O)C(=O)N1)C(=O)O`, it took 1.81 nM to reach a half-maximal effect in assay [1] (cho) (EC50).
